Calb biofilm kill: clotrimazole potentiators killing C. albicans biofilm, primary screen, 4-compound mixtures | inhibition, % at 7.6 µM | C. albicans biofilm persisters + clotrimazole, fluorescence viability; primary screen in compound mixtures of four per well | 120,000 compounds, 0.02% hits | AID 1242, 2008;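 active means inhibition above 30.3% in the primary screen of four-compound pools, then above 30% when the compound was retested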;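 further: compounds exposed to preformed 24 h biofilms for 48 h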
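System: C. albicans CAF4-2 wild-type biofilms; Medium: RPMI/MOPS medium, pH 7.0; Reagent: Clotrimazole, 50 µg/mL; Times: biofilm formation 24 h, compound exposure 48 h, 37 °C; Detection: 2-h Alamar Blue fluorescence, 535/590 nm excitation/emission; Evaluation: percent inhibition of biofilm viability.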
ROMK mod: ROMK potassium channel modulators, primary screen, cell-based, thallium flux, MLSMR library. ATP-sensitive inward rectifier potassium channel 1 (Homo sapiens), P48048. Tet-inducible ROMK, thallium flux fluorescence; actives lie on both sides. B-score at 10 µM. 130,000 compounds, 2% hits. AID 1918, 2009;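 active means signal ratio slope over the read window, or its plate-corrected B-score, at least 3 SD from the plate mean, either direction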;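 further: B-score of the F/F0 ratio slope over 7 to 12 s after thallium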
Target sequence (P48048 whole entry, looked up): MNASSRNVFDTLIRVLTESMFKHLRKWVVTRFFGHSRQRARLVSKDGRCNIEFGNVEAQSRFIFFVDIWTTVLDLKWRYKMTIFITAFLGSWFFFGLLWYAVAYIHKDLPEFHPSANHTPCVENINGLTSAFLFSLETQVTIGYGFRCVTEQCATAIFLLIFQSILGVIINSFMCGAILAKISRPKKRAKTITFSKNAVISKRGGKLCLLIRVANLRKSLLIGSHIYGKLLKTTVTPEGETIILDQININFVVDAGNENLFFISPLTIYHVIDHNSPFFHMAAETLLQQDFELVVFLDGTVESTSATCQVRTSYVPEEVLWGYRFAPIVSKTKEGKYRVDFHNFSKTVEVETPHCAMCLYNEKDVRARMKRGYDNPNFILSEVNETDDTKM
ROMK hit retest: ROMK channel modulator hit retest, confirmation, cell-based, thallium flux, duplicate, resupplied hits. shares compounds with ROMK mod. fluorescence ratio; hits give low values. normalized thallium flux (F/F0 slope) at 10 µM. 3,000 compounds, 54% hits;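 active means Flux at 10 µM at least 3 SD below or above vehicle control mean in one or both replicates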
Hits are given with their value; - = inactive; ? = inconclusive; . = no result given. The sample as a whole holds a higher share of hits than the screen did.

SMILES	Calb biofilm kill	ROMK mod	ROMK hit retest
CC(C)C12CN(C(=O)c3ccccc3[N+](=O)[O-])CC(C(C)C)(CN(C(=O)c3ccccc3[N+](=O)[O-])C1)C2=O	-	-	.
CC(NC(=O)c1ccc(CS(=O)(=O)c2cccc(C(F)(F)F)c2)o1)c1ccc2c(c1)OCCO2 (stereo unspecified)	.	-	.
CCC1CN(C(=O)Nc2ccc(C)cc2)c2cc(C)ccc2O1 (stereo unspecified)	-	-	.
COC(=O)c1ccccc1NC(=S)NC(=O)C1CCCCC1	-	-	.
COC(=O)[C@@H]1C[C@@]2(O)[C@@H](O)[C@@H](O)[C@@H](O)C[C@H]2N1C/C=C/c1ccccc1	-	.	.
O=C(/C=C/c1ccc(F)cc1)N1CCN(S(=O)(=O)/C=C/c2ccccc2)CC1	-	3	-
CC1=C(C(=O)OC(C)C)C(c2cccs2)N2C(=O)C(C)SC2=N1 (stereo unspecified)	.	-	.
COc1ccc(C(=O)NC(=S)NCc2ccccc2)cc1	.	-	.
CCOc1ccccc1/C=N/NC(=O)CNC(=O)c1cccs1	-	-2.1	-
O=C(NCc1ccc2c(c1)OCO2)c1ccccc1	-	.	.
Fc1ccccc1NC(=S)N1CCCCC1	-	-	.
O=C(/C=C/Nc1ccccc1F)c1cccs1	-	.	.
COC(=O)[C@@H]1C[C@@]2(O)[C@H](O)[C@H](O)[C@H](O)C[C@H]2N1Cc1ccc(C(F)(F)F)cc1	-	.	.
O=c1c2[nH]c3ccc(F)cc3c2ncn1Cc1ccncc1	-	.	.
[O-]/[N+](=C\c1cccc(Br)c1)c1ccccc1	-	-	.
Cc1cc2c(ccc3c2no[n+]3[O-])nn1	.	2.7	-
COc1cc(-c2cc(-c3ccc(O)cc3)nc(N)c2C#N)ccc1O	-	4.2	-
CC(=O)C1=C(C)NC(SCC(N)=O)=C(C#N)C1CC(C)C (stereo unspecified)	-	-	.
Cn1c(=O)[nH]c(=O)c2c1nc(N1CCCCC1)n2C/C=N/Nc1ccc(C(=O)O)cc1	-	.	.
Cn1ncc([N+](=O)[O-])c1C(=O)NCc1ccccc1	-	.	.
CCc1cc2cc3c(cc2nc1SCC(=O)Nc1cc(C)on1)OCO3	.	.	-
COc1ccc(-n2nc(C(=O)N3CCCCC3)c(C)c(C#N)c2=O)cc1	-	-	.
CCC1Oc2ccc(C)cc2N(CC(=O)N(Cc2ccc(C)o2)C2CC(C)(C)NC(C)(C)C2)C1=O (stereo unspecified)	-	-6.94	0.0594
COc1ccc(-c2c(NC(=O)c3ccco3)n(C)c3ccccc3c2=O)cc1	.	3.75	-
CN(CC(=O)NC(=O)NCc1ccccc1)Cc1cccc(Cl)c1Cl	-	-	.
SMILES	Calb biofilm kill	ROMK mod	ROMK hit retest
Cc1cccc(COCC(Cc2ccccc2)N2CCN(C(=O)c3ccc(C(F)(F)F)cc3)CCC2=O)c1 (stereo unspecified)	-	-	.
COc1ccc(S(=O)(=O)N(C)CC(=O)NCCC2=CCCCC2)cc1OC	.	-	.
CCc1ccc(-c2nc(CSCC(=O)N3CCN(c4ccccn4)CC3)c(C)o2)cc1	.	-	.
Cc1csc2c(N3CCN(C(=O)Nc4ccccc4)CC3)ncnc12	-	-	.
CSc1ccccc1C(=O)N1CCc2ccccc2C1	-	-	.
COc1cc(/C=C2\C(=N)N3N=CSC3=NC2=O)cc(Br)c1OC(=O)c1ccco1	-	-10	0.0321
CC(=O)c1cccc(NC(=O)CCS(=O)(=O)c2cccc3nsnc23)c1	.	-	.
Cc1cccc(C)c1NC(=O)CNc1ccccc1	.	-	.
CN(CCNC(=O)c1ccc(N2CCCC2=O)cc1)CCc1ccccc1	.	-	.
N#CCc1nc(CSc2nc3ccccc3s2)cs1	.	-	.
Cc1sc(NC(=O)c2cccs2)c(C(=O)OC(C)C)c1C	-	-	.
Cc1ccc(-c2nc(SCC(=O)N(C)C3CCS(=O)(=O)C3)[nH]c2-c2ccc(C)cc2)cc1 (stereo unspecified)	.	-	.
COc1ccc(Cn2nc(-c3ccccc3)c(N3CCCCC3)cc2=O)cc1	-	-4.4	?
COC(=O)c1ccc(Oc2nc(C)cc(Oc3ccccc3)n2)cc1	.	-	.
Cc1ccc(Cn2c(=N)n(CC(O)COc3ccccc3)c3ccccc32)cc1 (stereo unspecified)	.	-4.09	0.0487
O=C(COC(=O)c1cccc2ccccc12)NCC1CCCO1 (stereo unspecified)	-	-	.
CCn1c(=N)n(CC(O)COc2cccc(C)c2)c2ccccc21 (stereo unspecified)	.	-	.
COc1ccc(OCC(O)Cn2c(=N)n(CCN3CCOCC3)c3ccccc32)cc1 (stereo unspecified)	.	-	.
CCOC(=O)COc1cccc2c(=O)n(CC(N)=O)ccc12	-	-	.
Cc1ccc(NC(=O)COC(=O)Cc2ccsc2)c(C)c1	-	-	.
COc1cccc(N2CC(C)Cn3c2nc2c3c(=O)n(CCN3CCOCC3)c(=O)n2C)c1 (stereo unspecified)	.	-	.
O=C(NCCCn1ccnc1)C(=O)NCC1OCCN1S(=O)(=O)c1ccc2c(c1)OCCO2 (stereo unspecified)	-	-	.

From PubChem BioAssay
